# Test system: IGROV-1
# Assay: Anticancer activity against human IGROV1 cells assessed as cell growth at 10^-5 M after 48 hrs by SRB assay
# Type: functional
# Settings: IGROV-1, 48 h, read-out: Activity
# Procedure, shortened: (§1)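 NCI-60 single-dose screen at one concentration. Cells grown in RPMI 1640 with 5% FBS and 2 mM L-glutamine, plated at 5000–40,000 cells/well, and pre-incubated 24 h at 37 °C in 5% CO2 before DMSO-dissolved drug was added. Cells fixed with TCA, SRB-stained, absorbance read at 515 nm. Percent growth calculated against time-zero and untreated control plates.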
row,Compound,growth at 10 µM
1,COc1cccc(-c2nc3sccn3c2-c2ccnc(NCCNC(=O)c3cc(C(F)(F)F)cc(C(F)(F)F)c3)n2)c1,81.5%

# Test system: COLO 205
# Assay: Anticancer activity against human COLO205 cells assessed as cell growth at 10^-5 M after 48 hrs by SRB assay
# Type: functional
# Settings: COLO 205, 48 h, read-out: Activity
# Procedure, shortened: as §1
row,Compound,growth at 10 µM
1,COc1cccc(-c2nc3sccn3c2-c2ccnc(NCCNC(=O)c3cc(C(F)(F)F)cc(C(F)(F)F)c3)n2)c1,93.4%

# Test system: MDA-MB-468
# Assay: Anticancer activity against human MDA-MB-468 cells assessed as cell growth at 10^-5 M after 48 hrs by SRB assay
# Type: functional
# Settings: MDA-MB-468, 48 h, read-out: Activity
row,Compound,growth at 10 µM
1,COc1cccc(-c2nc3sccn3c2-c2ccnc(NCCNC(=O)c3cc(C(F)(F)F)cc(C(F)(F)F)c3)n2)c1,95.6%

# Test system: M14
# Assay: Anticancer activity against human M14 cells assessed as cell growth at 10^-5 M after 48 hrs by SRB assay
# Type: functional
# Settings: M14, 48 h, read-out: Activity
# Procedure, shortened: as §1
row,Compound,growth at 10 µM
1,COc1cccc(-c2nc3sccn3c2-c2ccnc(NCCNC(=O)c3cc(C(F)(F)F)cc(C(F)(F)F)c3)n2)c1,79.3%

# Test system: UACC-62
# Assay: Anticancer activity against human UACC62 cells assessed as cell growth at 10^-5 M after 48 hrs by SRB assay
# Type: functional
# Settings: UACC-62, 48 h, read-out: Activity
# Procedure, shortened: (§2)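 NCI-60 single-dose screen: cells in RPMI 1640 with 5% FBS and 2 mM L-glutamine, plated at 5000–40,000 cells/well by doubling time, and preincubated 24 h at 37 °C. Compound given at one concentration from DMSO stock. Cells TCA-fixed and SRB-stained, absorbance at 515 nm. Percent growth relative to time-zero and untreated controls; inhibition % = 100 − growth %.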
row,Compound,growth at 10 µM
1,COc1cccc(-c2nc3sccn3c2-c2ccnc(NCCNC(=O)c3cc(C(F)(F)F)cc(C(F)(F)F)c3)n2)c1,70.3%

# Test system: NCI/ADR-RES
# Assay: Anticancer activity against human NCI/ADR-RES cells assessed as cell growth at 10^-5 M after 48 hrs by SRB assay
# Type: functional
# Settings: read-out: Activity
row,Compound,growth at 10 µM
1,COc1cccc(-c2nc3sccn3c2-c2ccnc(NCCNC(=O)c3cc(C(F)(F)F)cc(C(F)(F)F)c3)n2)c1,72.7%

# Test system: MDA-MB-435
# Assay: Anticancer activity against human MDA-MB-435 cells assessed as cell growth at 10^-5 M after 48 hrs by SRB assay
# Type: functional
# Settings: MDA-MB-435, 48 h, read-out: Activity
row,Compound,growth at 10 µM
1,COc1cccc(-c2nc3sccn3c2-c2ccnc(NCCNC(=O)c3cc(C(F)(F)F)cc(C(F)(F)F)c3)n2)c1,83.9%

# Test system: MOLT-4
# Assay: Anticancer activity against human MOLT4 cells assessed as cell growth at 10^-5 M after 48 hrs by SRB assay
# Type: functional
# Settings: MOLT-4, 48 h, read-out: Activity
row,Compound,growth at 10 µM
1,COc1cccc(-c2nc3sccn3c2-c2ccnc(NCCNC(=O)c3cc(C(F)(F)F)cc(C(F)(F)F)c3)n2)c1,67.6%

# Test system: SNB-19
# Assay: Anticancer activity against human SNB19 cells assessed as cell growth at 10^-5 M after 48 hrs by SRB assay
# Type: functional
# Settings: SNB-19, 48 h, read-out: Activity
row,Compound,growth at 10 µM
1,COc1cccc(-c2nc3sccn3c2-c2ccnc(NCCNC(=O)c3cc(C(F)(F)F)cc(C(F)(F)F)c3)n2)c1,99.2%

# Test system: A549
# Assay: Anticancer activity against human A549 cells assessed as cell growth at 10^-5 M after 48 hrs by SRB assay
# Type: functional
# Settings: A549, 48 h, read-out: Activity
# Procedure, shortened: as §1
row,Compound,growth at 10 µM
1,COc1cccc(-c2nc3sccn3c2-c2ccnc(NCCNC(=O)c3cc(C(F)(F)F)cc(C(F)(F)F)c3)n2)c1,81.2%

# Test system: OVCAR-4
# Assay: Anticancer activity against human OVCAR4 cells assessed as cell growth at 10^-5 M after 48 hrs by SRB assay
# Type: functional
# Settings: OVCAR-4, 48 h, read-out: Activity
row,Compound,growth at 10 µM
1,COc1cccc(-c2nc3sccn3c2-c2ccnc(NCCNC(=O)c3cc(C(F)(F)F)cc(C(F)(F)F)c3)n2)c1,103%

# Test system: PC-3
# Assay: Anticancer activity against human PC3 cells assessed as cell growth at 10^-5 M after 48 hrs by SRB assay
# Type: functional
# Settings: PC-3, 48 h, read-out: Activity
row,Compound,growth at 10 µM
1,COc1cccc(-c2nc3sccn3c2-c2ccnc(NCCNC(=O)c3cc(C(F)(F)F)cc(C(F)(F)F)c3)n2)c1,49.5%

# Test system: not listed separately
# Assay: Antiproliferative activity against human A375P cells after 48 hrs by MTT assay
# Type: functional, cell-based
# Settings: not given
# Procedure, shortened: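 A375P cells in DMEM with 10% FBS at 37 °C, 5% CO2. Seeded at 5×10³ cells/well, held 24 h, then treated with 12-point 3-fold serial dilutions for 48 h. Viability by MTT reduction. IC50 values are means of triplicate experiments.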
row,Compound,IC50
1,COc1cccc(-c2nc3sccn3c2-c2ccnc(NCCNC(=O)c3cc(C(F)(F)F)cc(C(F)(F)F)c3)n2)c1,> 10 µM

# Test system: SN12C
# Assay: Anticancer activity against human SN12C cells assessed as cell growth at 10^-5 M after 48 hrs by SRB assay
# Type: functional
# Settings: read-out: Activity
row,Compound,growth at 10 µM
1,COc1cccc(-c2nc3sccn3c2-c2ccnc(NCCNC(=O)c3cc(C(F)(F)F)cc(C(F)(F)F)c3)n2)c1,90.8%

# Test system: HCC 2998
# Assay: Anticancer activity against human HCC2998 cells assessed as cell growth at 10^-5 M after 48 hrs by SRB assay
# Type: functional
# Settings: HCC 2998, 48 h, read-out: Activity
# Procedure, shortened: as §1
row,Compound,growth at 10 µM
1,COc1cccc(-c2nc3sccn3c2-c2ccnc(NCCNC(=O)c3cc(C(F)(F)F)cc(C(F)(F)F)c3)n2)c1,90.2%

# Test system: SW-620
# Assay: Anticancer activity against human SW620 cells assessed as cell growth at 10^-5 M after 48 hrs by SRB assay
# Type: functional
# Settings: SW-620, 48 h, read-out: Activity
# Procedure, shortened: as §2
row,Compound,growth at 10 µM
1,COc1cccc(-c2nc3sccn3c2-c2ccnc(NCCNC(=O)c3cc(C(F)(F)F)cc(C(F)(F)F)c3)n2)c1,119%

# Test system: SF-295
# Assay: Anticancer activity against human SF295 cells assessed as cell growth at 10^-5 M after 48 hrs by SRB assay
# Type: functional
# Settings: SF-295, 48 h, read-out: Activity
row,Compound,growth at 10 µM
1,COc1cccc(-c2nc3sccn3c2-c2ccnc(NCCNC(=O)c3cc(C(F)(F)F)cc(C(F)(F)F)c3)n2)c1,94.5%

# Test system: K562
# Assay: Anticancer activity against human K562 cells assessed as cell growth at 10^-5 M after 48 hrs by SRB assay
# Type: functional
# Settings: K562, 48 h, read-out: Activity
# Procedure, shortened: as §1
row,Compound,growth at 10 µM
1,COc1cccc(-c2nc3sccn3c2-c2ccnc(NCCNC(=O)c3cc(C(F)(F)F)cc(C(F)(F)F)c3)n2)c1,83.5%

# Test system: SK-MEL-28
# Assay: Anticancer activity against human SK-MEL-28 cells assessed as cell growth at 10^-5 M after 48 hrs by SRB assay
# Type: functional
# Settings: SK-MEL-28, 48 h, read-out: Activity
row,Compound,growth at 10 µM
1,COc1cccc(-c2nc3sccn3c2-c2ccnc(NCCNC(=O)c3cc(C(F)(F)F)cc(C(F)(F)F)c3)n2)c1,97.6%

# Test system: NCI-H460
# Assay: Anticancer activity against human NCI-H460 cells assessed as cell growth at 10^-5 M after 48 hrs by SRB assay
# Type: functional
# Settings: NCI-H460, 48 h, read-out: Activity
row,Compound,growth at 10 µM
1,COc1cccc(-c2nc3sccn3c2-c2ccnc(NCCNC(=O)c3cc(C(F)(F)F)cc(C(F)(F)F)c3)n2)c1,92.2%

# Test system: CAKI-1
# Assay: Anticancer activity against human Caki1 cells assessed as cell growth at 10^-5 M after 48 hrs by SRB assay
# Type: functional
# Settings: CAKI-1, 48 h, read-out: Activity
# Procedure, shortened: as §1
row,Compound,growth at 10 µM
1,COc1cccc(-c2nc3sccn3c2-c2ccnc(NCCNC(=O)c3cc(C(F)(F)F)cc(C(F)(F)F)c3)n2)c1,85.9%

# Test system: UACC-257
# Assay: Anticancer activity against human UACC257 cells assessed as cell growth at 10^-5 M after 48 hrs by SRB assay
# Type: functional
# Settings: UACC-257, 48 h, read-out: Activity
# Procedure, shortened: as §2
row,Compound,growth at 10 µM
1,COc1cccc(-c2nc3sccn3c2-c2ccnc(NCCNC(=O)c3cc(C(F)(F)F)cc(C(F)(F)F)c3)n2)c1,99.6%

# Test system: HL-60(TB)
# Assay: Anticancer activity against human HL-60(TB) cells assessed as cell growth at 10^-5 M after 48 hrs by SRB assay
# Type: functional
# Settings: HL-60, 48 h, read-out: Activity
# Procedure, shortened: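 NCI-60 single-dose screen. Cells in RPMI 1640 with 5% FBS and 2 mM L-glutamine were plated at 5000–40,000 cells/well and preincubated 24 h at 37 °C before one compound concentration. Time-zero plates were TCA-fixed at drug addition. For suspension cells, settled cells were fixed with cold TCA, then SRB-stained and read at 515 nm. Percent growth was calculated from time-zero, control and treated absorbances.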
row,Compound,growth at 10 µM
1,COc1cccc(-c2nc3sccn3c2-c2ccnc(NCCNC(=O)c3cc(C(F)(F)F)cc(C(F)(F)F)c3)n2)c1,131%

# Test system: SK-MEL-5
# Assay: Anticancer activity against human SK-MEL-5 cells assessed as cell growth at 10^-5 M after 48 hrs by SRB assay
# Type: functional
# Settings: SK-MEL-5, 48 h, read-out: Activity
row,Compound,growth at 10 µM
1,COc1cccc(-c2nc3sccn3c2-c2ccnc(NCCNC(=O)c3cc(C(F)(F)F)cc(C(F)(F)F)c3)n2)c1,75%

# Test system: RXF 393
# Assay: Anticancer activity against human RXF393 cells assessed as cell growth at 10^-5 M after 48 hrs by SRB assay
# Type: functional
# Settings: RXF 393, 48 h, read-out: Activity
row,Compound,growth at 10 µM
1,COc1cccc(-c2nc3sccn3c2-c2ccnc(NCCNC(=O)c3cc(C(F)(F)F)cc(C(F)(F)F)c3)n2)c1,51.2%

# Test system: SR
# Assay: Anticancer activity against human SR cells assessed as cell growth at 10^-5 M after 48 hrs by SRB assay
# Type: functional
# Settings: read-out: Activity
# Procedure, shortened: as §2
row,Compound,growth at 10 µM
1,COc1cccc(-c2nc3sccn3c2-c2ccnc(NCCNC(=O)c3cc(C(F)(F)F)cc(C(F)(F)F)c3)n2)c1,78.1%
